ChEMBL document CHEMBL1126311, “Novel functional M1 selective muscarinic agonists. 2. Synthesis and structure-activity relationships of 3-pyrazinyl-1,2,5,6-tetrahydro-1-methylpyridines. Construction of a molecular model for the M1 pharmacophore” (J Med Chem, 1992)

Key:
[1] = molecular target: T1, Muscarinic acetylcholine receptor M1 (Rattus norvegicus, UniProt P08482); assay: In vitro binding affinity against rat hippocampus M1 receptor using [3H]pirenzepine (Pz) as radioligand; format: tissue-based
T1 sequence (P08482 whole entry): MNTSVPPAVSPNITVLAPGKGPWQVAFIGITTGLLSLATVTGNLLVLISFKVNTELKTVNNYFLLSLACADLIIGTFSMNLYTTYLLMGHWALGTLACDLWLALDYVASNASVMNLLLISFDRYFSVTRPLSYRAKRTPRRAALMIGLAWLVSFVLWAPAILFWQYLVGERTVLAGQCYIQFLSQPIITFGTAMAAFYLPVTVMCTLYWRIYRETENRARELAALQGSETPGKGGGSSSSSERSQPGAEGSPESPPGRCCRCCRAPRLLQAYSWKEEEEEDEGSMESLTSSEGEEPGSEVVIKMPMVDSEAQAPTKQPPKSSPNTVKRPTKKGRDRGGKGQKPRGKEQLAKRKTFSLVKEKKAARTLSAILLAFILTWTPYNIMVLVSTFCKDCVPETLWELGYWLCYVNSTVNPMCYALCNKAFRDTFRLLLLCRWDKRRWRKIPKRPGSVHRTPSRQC
Summary of the method: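 Male Sprague-Dawley rat hippocampal P2 membranes (10 mg tissue wet weight, about 0.1 mg protein) with 1 nM [3H]pirenzepine in 20 mM Tris-Cl pH 7.4 containing 1 mM MnCl2, 1 mL, 60 min at 25 °C.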

[2] = molecular target: T1, Muscarinic acetylcholine receptor M1; assay: In vitro binding affinity against rat hippocampus M1 receptor using [3H]oxotremorine-M (Oxo-M) as radioligand; format: tissue-based
Summary of the method: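 Male Sprague-Dawley rat hippocampal P2 membranes (10 mg tissue wet weight, about 0.1 mg protein) with 3 nM [3H]oxotremorine-M in 20 mM Tris-Cl pH 7.4, 1 mL, 15 min at 25 °C.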

Oryctolagus cuniculus [3] = species: Oryctolagus cuniculus; assay: (§1) Efficacy at M1 receptor measured by the ability to inhibit the electrically stimulated twitch of the rabbit vas deferens; format: functional, organism-based
Summary of the method: (§2)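 Cumulative concentration-effect curves with additions at 20-min intervals in two tissues; read-out twitch height decrease; if inhibition ≥50%, curves repeated in at least six tissues.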

Oryctolagus cuniculus [4] = species: Oryctolagus cuniculus; assay: as §1; format: functional; summary of the method: as §2
[5] = molecular target: T1, Muscarinic acetylcholine receptor M1; assay: Displacement of [3H]oxotremorine-M (Oxo-M) from rat hippocampus muscarinic acetylcholine receptor M1; format: tissue-based
[6] = molecular target: T1, Muscarinic acetylcholine receptor M1; assay: Displacement of [3H]pirenzepine (Pz) from rat hippocampus muscarinic acetylcholine receptor M1; format: tissue-based

Compound	IC50 [1] [nM]	IC50 [2] [nM]	IC50 (Oryctolagus cuniculus [3]) [nM]	Max (Oryctolagus cuniculus [4]) [%]	IC50 [5] [nM]	IC50 [6] [nM]
CCCOc1nsnc1C1=CCCN(C)C1	–	–	–	25	–	–
CCCCCCOc1nonc1C1=CCCN(C)C1	–	–	–	47	–	–
COc1nccnc1C1=CCCN(C)C1	840	850	–	0	–	–
CN1CCC=C(c2nccnc2Cl)C1	–	–	–	–	276	> 1000
CCCCCCSc1nccnc1C1=CCCN(C)C1	28	44	224	62	–	–
CCCCCCNc1nsnc1C1=CCCN(C)C1	–	–	–	65	–	–
CCCCCSc1nccnc1C1=CCCN(C)C1	10	13	–	18	–	–

Further lines, with some results ahead:

IC50 [1] [nM]	IC50 [2] [nM]	IC50 (Oryctolagus cuniculus [3]) [nM]	Compound	Max (Oryctolagus cuniculus [4]) [%]	IC50 [5] [nM]	IC50 [6] [nM]
17	20	266	CCCCCCOc1nccnc1C1=CCCN(C)C1	93	–	–
17	17	–	CCCCOc1nccnc1C1=CCCN(C)C1	0	–	–
16	19	–	CCCCCOc1nccnc1C1=CCCN(C)C1	29	–	–
175	200	–	CCOc1nccnc1C1=CCCN(C)C1	14	–	–
65	58	–	CCCOc1nccnc1C1=CCCN(C)C1	4	–	–
